Experimental data published in ChEMBL document CHEMBL1139850, “Hypoxia-selective antitumor agents: norsesterterpene peroxides from the marine sponge Diacarnus levii preferentially suppress the growth of tumor cells under hypoxic conditions” (J Nat Prod, 2007).
Calls of active or inactive are those of the source. No cut-off for these calls is given here.

Assays:
PC-3 [1] = test: Antiproliferative activity against human PC3 cells under hypoxic condition; format: functional, cell-based
Method in brief: (§1)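 Human prostate (DU145, PC-3) and breast (MCF-7, MDA-MB-231, T47D) carcinoma cells were grown in DMEM/F12 with 10% FCS and Pen/Strep. They were seeded at 30,000 cells/well and left overnight. Compound was added with DMSO up to 0.6% final, and plates went 48 h at 37 °C, hypoxic (1% O2:5% CO2:94% N2) or normoxic (5% CO2:95% air). Read-out was neutral red, A540 corrected at 630 nm, in quadruplicate.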

DU-145 [2] = test: Antiproliferative activity against human DU145 cells under normoxic condition; format: functional, cell-based; method in brief: as §1
T47D [3] = test: Antiproliferative activity against human T47D cells under hypoxic condition; format: functional, cell-based; method in brief: as §1
T47D [4] = test: Antiproliferative activity against T47D cells at 12. 7 uM; format: functional, Homo sapiens
MDA-MB-231 [5] = test: Antiproliferative activity against human MDA-MB-231 cells under hypoxic condition; format: functional, cell-based; method in brief: as §1
DU-145 [6] = test: Antiproliferative activity against human DU145 cells under hypoxic condition; format: functional, cell-based; method in brief: as §1
Homo sapiens [7] = organism: Homo sapiens; test: Inhibition of hypoxia-induced HIF1 activation at 12. 7 uM
Method in brief: (§2)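 HIF-1 activity was read in transfected cells by a luciferase reporter after a 16 h compound exposure under hypoxia (1% O2:5% CO2:94% N2). Normoxic (5% CO2:95% air) and hypoxia-mimetic (10 µM 1,10-phenanthroline) conditions were run alongside.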

MCF7 [8] = test: Antiproliferative activity against human MCF7 cells under hypoxic condition; format: functional, cell-based; method in brief: as §1
T47D [9] = test: Antiproliferative activity against human T47D cells under normoxic condition; format: functional, cell-based; method in brief: as §1
MCF7 [10] = test: Antiproliferative activity against human MCF7 cells under normoxic condition; format: functional, cell-based; method in brief: as §1
MDA-MB-231 [11] = test: Antiproliferative activity against human MDA-MB-231 cells under normoxic condition; format: functional, cell-based; method in brief: as §1
PC-3 [12] = test: Antiproliferative activity against human PC3 cells under normoxic condition; format: functional, cell-based; method in brief: as §1
Homo sapiens [13] = organism: Homo sapiens; test: Inhibition of hypoxia induced HIF-1 activation at 1.27 uM; method in brief: as §2
T47D [14] = test: Antiproliferative activity against T47D cells at 1.27 uM; format: functional, cell-based; settings: Homo sapiens
MDA-MB-231 [15] = test: Antiproliferative activity against human MDA-MB-231 cells at 0.3 uM; format: functional, cell-based; method in brief: as §1
T47D [16] = test: Antiproliferative activity against T47D cells after 16 hrs at 12. 7 uM; format: functional, Homo sapiens

Row | SMILES | IC50 (PC-3 [1]) [µM] | IC50 (DU-145 [2]) [µM] | IC50 (T47D [3]) [µM] | Activity (T47D [4]) | IC50 (MDA-MB-231 [5]) [µM] | IC50 (DU-145 [6]) [µM] | inhibition (Homo sapiens [7]) [%] | IC50 (MCF7 [8]) [µM] | IC50 (T47D [9]) [µM] | IC50 (MCF7 [10]) [µM] | IC50 (MDA-MB-231 [11]) [µM] | IC50 (PC-3 [12]) [µM] | Activity (Homo sapiens [13]) | Activity (T47D [14]) | Activity (MDA-MB-231 [15]) | Activity (T47D [16]) [%]
1 | C=C1CCCC(C)(C)C1CCC(C)CCC[C@@]1(C)CC[C@H]([C@H](C)C(=O)OC)OO1 (relative stereo) [DIACARNOXIDE A] | > 30 | > 30 | 26.9 | <=30% | 17.8 | > 30 | < 30 | > 30 | 14.7 | > 30 | 17.8 | > 30 | – | – | – | –
2 | C=C1CCCC(C)(C)C1CCC(C)CCC[C@@]1(C)CC[C@H]([C@H](C)C(=O)O)OO1 (relative stereo) [DIACARNOXIDE B] | 12.9 | 6.6 | 6 | – | 5.6 | 5.3 | 95 | 6.6 | 5.6 | 13.8 | 13.3 | 16.7 | inactive | inactive | Active | 97
3 | COC(=O)[C@@H](C)[C@H]1CC[C@](C)(CCCC(C)CCC2=C(C)CCCC2(C)C)OO1 (relative stereo) [DIACARNOXIDE C] | – | – | – | <=30% | – | – | < 30 | – | – | – | – | – | – | – | – | –
4 | COC(=O)[C@@H](C)[C@H]1CC[C@](C)(CCC/C(C)=C/CC2C(C)=CCCC2(C)C)OO1 (relative stereo) [DIACARNOXIDE D] | – | – | – | <=30% | – | – | < 30 | – | – | – | – | – | – | – | – | –
